# High-throughput results as filed in PubChem BioAssay.
# The list is not random: actives were taken first. Their share in the collection is about 1.4%.
# PLCg1 inh – blocks human PLC-gamma1 enzyme activity. inhibition, % at 12.2 µM. 370,000 compounds, 0.84% hits. P19174. purified PLC-gamma1, fluorogenic substrate, fluorescence. AID 720700
# Tn7 DDE FP – DD(E)-Tn7 binding inhibition, primary FP screen; 370,000 compounds, 0.13% hits; FP displacement of FITC-Tn7 peptide from fibrin DD(E); 0% = median of compound wells per plate; AID 720508; inhibition, % at 8.3 µM;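 active means inhibition above the mean of compounds falling within the control limits plus 3 SD of them, cut at about 14% in these data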
# Target sequence (P02675 whole entry, looked up): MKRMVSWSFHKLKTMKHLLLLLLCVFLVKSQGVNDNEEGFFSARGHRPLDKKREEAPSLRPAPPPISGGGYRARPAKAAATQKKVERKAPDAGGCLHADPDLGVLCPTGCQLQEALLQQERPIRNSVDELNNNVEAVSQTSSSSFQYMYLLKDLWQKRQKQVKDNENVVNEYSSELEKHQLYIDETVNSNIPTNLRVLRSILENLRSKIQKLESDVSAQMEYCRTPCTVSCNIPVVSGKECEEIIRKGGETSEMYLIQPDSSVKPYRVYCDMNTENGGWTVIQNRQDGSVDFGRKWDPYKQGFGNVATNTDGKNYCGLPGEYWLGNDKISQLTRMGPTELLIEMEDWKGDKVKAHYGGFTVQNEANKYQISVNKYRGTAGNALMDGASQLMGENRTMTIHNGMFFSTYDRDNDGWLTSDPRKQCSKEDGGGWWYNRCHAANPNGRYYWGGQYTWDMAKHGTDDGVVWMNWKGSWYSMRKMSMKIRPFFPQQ
#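 Assay system: human fibrin DD(E) protein / Input: 2 µM fibrin DD(E) / Benchmarks: high control of 10 µM Aha-Tn7 peptide / Measured by: fluorescence polarization of the labelled Tn7 tracer / Medium: Tris buffer with calcium and detergent, pH 7.8 / Timing: 10 min compound pre-incubation, 3 h probe incubation at room temperature / Repeats: one replicate per compound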
# PLC-beta3 inh – PLC-beta3 (human) inhibition, primary screen | Q01970 | Purified PLC-beta3, fluorogenic substrate, fluorescence | inhibition, % at 12.2 µM | 370,000 compounds, 0.18% hits | AID 720704; in the data active means inhibition above about 11%
# Tn6 DDE FP – inhibitors of Tn6 peptide binding to human fibrin DD(E). inhibition, % at 8.3 µM. 370,000 compounds, 0.21% hits. P02675. AID 720509. Fibrin DD(E) TRITC-Tn6 fluorescence polarization displacement;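 active means inhibition above a per-campaign cutoff: mean of compounds within control limits plus 3 SD, cut at about 15% in these data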
# FID counter – displaces DNA intercalator in HCV helicase counter-screen; DNA fluorescent intercalator displacement, fluorescence; 290,000 compounds, 0.17% hits; AID 1845; inhibition, % at 7.9 µM; in the data active means inhibition above about 37%;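 further: higher means more ethidium bromide displaced from hairpin DNA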
# Tn6 DDE ctr – counter-screen hit for Tn6 peptide-fibrin DD(E) binding disruption. 680 compounds, 2% hits. TRITC-Tn6 fluorescence polarization displacement; 0% = median of compound wells, not DMSO. shares compounds with Tn6 DDE FP. AID 720621. inhibition, % at 8.3 µM;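 active means inhibition above the mean of test compounds lying between the control limits plus 3 SD of those, cut at about 14% in these data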
# DDE Tn6 confirm – confirmation of inhibitors of Tn6 binding to human fibrin DD(E). shares compounds with Tn6 DDE FP. FP displacement of TRITC-Tn6 peptide from DD(E); 0% = per-plate median of test wells. inhibition, % at 8.3 µM. 680 compounds, 10% hits;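 active means inhibition above the mean of compounds lying within the control limits plus 3 SD, cut at about 16% in these data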
# PLCg1 ctr – inhibits human PLC-gamma1 in PLC-beta3 counter-screen; shares compounds with PLCg1 inh; purified PLC-gamma1, fluorogenic substrate, fluorescence; inhibition, % at 12.3 µM; 3,300 compounds, 3.1% hits; AID 743258
# PLCb3 confirm – human PLC-beta3 inhibition, confirmation; shares compounds with PLCg1 inh; purified PLC-beta3, fluorogenic substrate fluorescence; inhibition, % at 12.3 µM; 3,300 compounds, 1% hits; in the data active means inhibition above about 11%
# A number is an active result; - = inactive; . = no result shown. Unless noted, no stated cut-off is given here; in the data, active means inhibition above about 9.5%; inactive means the rest.
SMILES,PLCg1 inh,Tn7 DDE FP,PLC-beta3 inh,Tn6 DDE FP,FID counter,Tn6 DDE ctr,DDE Tn6 confirm,others
COc1ccc(-n2c(C)nn(C)c2=O)cc1,9.9,-,-,-,-,.,.,PLCg1 ctr=-;PLCb3 confirm=-
Cc1cc(C(=O)N2CCC2(C)C(=O)Nc2ccc3[nH]ncc3c2)nn1C (configuration not stated),-,-,15,-,.,.,.,PLCg1 ctr=-;PLCb3 confirm=-
CC1=NN(C(=O)c2cc(C)nn2C)C(O)(C(F)(F)F)C1 (configuration not stated),-,-,-,-,-,.,.,
CCOC(=O)C(C#N)C(c1cccnc1)c1c(C)[nH][nH]c1=O (configuration not stated),-,-,-,-,-,.,.,
CCCc1nnc(SCC(=O)N2CCOCC2)n1CCCOC,-,-,-,-,-,.,.,
CN(Cc1cn(Cc2cccc(Cl)c2)nn1)C1CN(Cc2cn(Cc3cccc(Cl)c3)nn2)S(=O)(=O)C1 (configuration not stated),-,-,-,16,.,-,-,
CCN(CC)CCCn1c2c(c(SCC(=O)Nc3cccc(C(C)=O)c3)nc1=O)CCC2,-,-,-,-,.,.,.,
O=C(c1ccccc1)N1CCN(C(=O)c2ccc3c(c2)OCO3)CC1,-,-,-,-,-,.,.,
CC1=NN(c2ccc(C)c(C)c2)C(=O)C1C(c1cccc(O)c1)C1C(=O)N(c2ccc(C)c(C)c2)N=C1C (configuration not stated),16.1,-,-,-,-,.,.,PLCg1 ctr=-;PLCb3 confirm=-
CCCC[C@@H]1CNC(=S)N1CCc1cccc(F)c1,-,-,-,-,-,.,.,
CN(C)c1ccc(NC(=S)NC(=O)/C=C/c2ccc(Cl)cc2)cc1,-,-,-,-,-,.,.,
Cc1cc2ccccc2n1CCNC(=O)c1ccc(Br)o1,-,-,-,17,-,-,-,
COC(=O)CNC(=O)C(Cc1c[nH]c2ccccc12)NC(=O)OC(C)(C)C (configuration not stated),-,-,-,-,-,.,.,
CCCCCCSc1cccc(-c2nc3ccc(C)cn3c2NCc2ccccc2)c1,-,-,-,16,.,-,-,
Cc1ccc(NC(=S)NC(=O)C2CCCCC2)c(Br)c1,16,-,15,-,.,.,.,PLCg1 ctr=-;PLCb3 confirm=-
Cc1ccc2oc(=O)c3cc(C(=O)NCCCN4CCC(C)CC4)sc3c2c1,-,-,-,-,.,.,.,
COc1ccc(C(=O)N/C=C/n2cnc3cc(C(F)(F)F)ccc32)cc1,-,-,-,16,-,-,-,
Cc1ccc(NC(=O)COC(=O)c2ccc(NC(=O)CC#N)cc2)cc1S(=O)(=O)N1CCOCC1,-,-,-,20,.,-,-,
O=C(NCCc1ccccc1)c1c[nH]c2ccccc2c1=O,-,-,11.2,-,.,.,.,PLCg1 ctr=-;PLCb3 confirm=-
Cc1onc(-c2c(F)cccc2Cl)c1C(=O)N1CCCCC1,-,-,-,-,-,.,.,
Cc1ccc(S(=O)(=O)/N=C2/NC(=O)/C(=C/c3ccc(Br)o3)S2)cc1,-,-,-,-,-,.,.,
Cc1cccc(C(=O)NNC(=O)CN2C(=O)c3ccccc3C2=O)c1,-,-,-,17,-,-,-,
C[C@]12CC[C@@H]3c4ccc(O[C@@H]5O[C@H](C(=O)O)[C@@H](O)[C@H](O)[C@H]5O)cc4CC[C@H]3[C@@H]1C[C@@H](O)[C@@H]2O,-,-,-,-,.,.,.,
O=C(COC(=O)/C=C/c1ccc(Cl)cc1)NCc1cccs1,-,-,-,-,.,.,.,
Cc1cc(C)n2c(Nc3c(C)cccc3C)c(-c3ccccn3)nc2n1,-,-,-,16.1,.,-,-,
CC1=C(c2ccccc2)C(O)(c2ccccc2)C(C)C1=O (configuration not stated),14.1,-,-,-,.,.,.,PLCg1 ctr=-;PLCb3 confirm=-
Cc1cc(C)nc(NCC(O)CNc2ccccc2C)n1 (configuration not stated),-,-,-,-,-,.,.,
O=C(Nc1ccc2nc3n(c(=O)c2c1)CCCC3)c1ccccc1[N+](=O)[O-],-,-,-,-,-,.,.,
